Laboratory results taken from ChEMBL document CHEMBL4020709, “4-Indolyl-N-hydroxyphenylacrylamides as potent HDAC class I and IIB inhibitors in vitro and in vivo” (Eur J Med Chem, 2017).
pIC50: −log10 of the molar value. The source made the active and inactive calls. The rule behind the calls is not given here.

Experiments:
[1] = Inhibition of HDAC in human HeLa cell nuclear extract using […] as substrate after 30 mins by fluorescence assay; type: cell-free
Outline: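 HeLa nuclear extract was incubated with fluorometric HDAC substrate in assay buffer at 37°C for 30 min. Lysine developer was then added for a further 30 min at 37°C. Fluorescence was read at ex 355/em 460 nm. Negative controls lacked extract, substrate, or both.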

PC-3 [2] = assay: cells; type: functional; details: Homo sapiens, PC-3, 48 h
A549 = assay: cells; type: functional; details: Homo sapiens, A549, 48 h
MDA-MB-231 = assay: cells; type: functional; details: Homo sapiens, MDA-MB-231, 48 h
ASPC1 = assay: cells; type: functional; details: Homo sapiens, ASPC1, 48 h
Histone deacetylase 4 = Histone deacetylase 4 (Homo sapiens, UniProt P56524); assay: Inhibition of recombinant human full length HDAC4 using Fluor-de-Lys as substrate after 60 mins by spectrofluorimetric analysis
Histone deacetylase 2 = Histone deacetylase 2 (Homo sapiens, UniProt Q92769); assay: Inhibition of recombinant human full length HDAC2 using Fluor-de-Lys as substrate after 60 mins by spectrofluorimetric analysis
Histone deacetylase 1 = Histone deacetylase 1 (Homo sapiens, UniProt Q13547); assay: Inhibition of recombinant human full length HDAC1 using Fluor-de-Lys as substrate after 60 mins by spectrofluorimetric analysis
[3] = target: T1, Protein deacetylase HDAC6 (Homo sapiens, UniProt Q9UBN7); assay: Inhibition of recombinant human full length HDAC6 using Fluor-de-Lys as substrate after 60 mins by spectrofluorimetric analysis
T1 sequence (Q9UBN7 whole entry): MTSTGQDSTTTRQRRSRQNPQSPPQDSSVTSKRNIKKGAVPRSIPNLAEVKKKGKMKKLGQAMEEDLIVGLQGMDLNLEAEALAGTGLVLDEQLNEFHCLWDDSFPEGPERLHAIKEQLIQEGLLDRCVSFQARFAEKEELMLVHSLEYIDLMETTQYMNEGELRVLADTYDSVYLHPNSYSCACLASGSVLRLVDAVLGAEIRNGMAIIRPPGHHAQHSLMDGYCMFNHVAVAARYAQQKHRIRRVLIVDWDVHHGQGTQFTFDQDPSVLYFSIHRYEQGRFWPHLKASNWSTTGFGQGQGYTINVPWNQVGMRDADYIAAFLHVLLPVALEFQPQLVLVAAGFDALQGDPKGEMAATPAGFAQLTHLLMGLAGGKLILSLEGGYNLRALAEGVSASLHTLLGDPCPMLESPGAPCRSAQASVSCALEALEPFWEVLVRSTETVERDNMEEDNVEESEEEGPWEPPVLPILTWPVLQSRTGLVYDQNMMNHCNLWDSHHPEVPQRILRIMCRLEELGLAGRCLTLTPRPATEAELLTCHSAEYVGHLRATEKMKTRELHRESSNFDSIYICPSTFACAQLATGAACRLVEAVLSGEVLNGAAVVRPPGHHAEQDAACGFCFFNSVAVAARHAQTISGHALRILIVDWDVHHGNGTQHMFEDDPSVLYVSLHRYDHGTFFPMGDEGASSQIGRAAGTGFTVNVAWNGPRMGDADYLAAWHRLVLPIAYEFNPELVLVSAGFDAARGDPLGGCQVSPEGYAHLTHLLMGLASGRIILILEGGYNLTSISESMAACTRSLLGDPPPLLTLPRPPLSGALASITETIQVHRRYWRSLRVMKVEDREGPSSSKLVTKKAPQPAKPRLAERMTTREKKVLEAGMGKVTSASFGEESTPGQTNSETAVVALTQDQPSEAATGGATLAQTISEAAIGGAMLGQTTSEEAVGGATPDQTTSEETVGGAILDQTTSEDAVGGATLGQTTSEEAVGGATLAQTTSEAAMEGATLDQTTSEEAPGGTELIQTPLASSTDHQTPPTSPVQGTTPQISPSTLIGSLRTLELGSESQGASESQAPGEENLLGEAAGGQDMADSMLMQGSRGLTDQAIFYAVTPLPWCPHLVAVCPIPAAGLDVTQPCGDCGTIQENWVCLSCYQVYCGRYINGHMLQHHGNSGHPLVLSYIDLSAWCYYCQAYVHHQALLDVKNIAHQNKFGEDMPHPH

Histone deacetylase 8 = target: T2, Histone deacetylase 8 (Homo sapiens, UniProt Q9BY41); assay: Inhibition of recombinant human full length HDAC8 using Fluor-de-Lys as substrate after 60 mins by spectrofluorimetric analysis
T2 sequence (Q9BY41 whole entry): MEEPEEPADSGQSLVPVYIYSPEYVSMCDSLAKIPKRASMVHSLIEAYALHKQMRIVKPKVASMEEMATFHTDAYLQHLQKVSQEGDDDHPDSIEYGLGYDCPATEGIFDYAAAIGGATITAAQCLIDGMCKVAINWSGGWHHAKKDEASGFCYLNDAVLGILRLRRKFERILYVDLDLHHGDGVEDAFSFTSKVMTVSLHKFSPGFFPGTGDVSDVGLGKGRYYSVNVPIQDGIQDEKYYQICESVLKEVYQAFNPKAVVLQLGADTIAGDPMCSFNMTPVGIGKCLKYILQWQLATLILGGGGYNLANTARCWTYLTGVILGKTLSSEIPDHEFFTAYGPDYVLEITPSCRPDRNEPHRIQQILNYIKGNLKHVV

PC-3 [4] = assay: Antitumor activity against human PC3 cells xenografted in nude mouse assessed as reduction in tumor volume administered ip every other day for 18 days measured twice weekly; type: functional, organism-based
Outline: (§1)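 Male nude mice were implanted s.c. in the flank with PC3 cells (1 × 10^7 per mouse) mixed with Matrigel. Dosing began at a tumor size of about 100 mm³ and was given i.p. every other day for 18 days. Tumors were measured by caliper twice weekly, and volume was calculated as length × width²/2. %TGI was derived from mean tumor volume against the vehicle group, compared by one-way ANOVA.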

PC-3 [5] = assay: Antitumor activity against human PC3 cells xenografted in nude mouse assessed as tumor growth inhibition at 20 mg/kg, ip administered every other day for 18 days measured twice weekly; type: functional; details: PC-3, ip, 432 h, read-out: TGI; outline: as §1
PC-3 [6] = assay: Antitumor activity against human PC3 cells xenografted in nude mouse assessed as tumor growth inhibition at 40 mg/kg, ip administered every other day for 18 days measured twice weekly; type: functional; details: PC-3, ip, 432 h, read-out: TGI; outline: as §1
Mus musculus [7] = assay: Toxicity in nude mouse xenografted with human PC3 cells assessed as weight loss at 20 to 40 mg/kg, ip administered every other day for 18 days; type: organism-based; details: in vivo, 432 h
Outline: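 Male nude mice carried s.c. PC3 flank xenografts (1 × 10^7 cells with Matrigel). They received i.p. vehicle, 20 mg/kg or 40 mg/kg every other day for 18 days, and body weight (g) was tracked over the study.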

Mus musculus [8] = assay: In-vivo inhibition of HDAC in ip dosed nude mouse xenografted with human PC3 cells assessed as upregulation of acetyl-histone 3 expression by hematoxylin/eosin staining based immunohistochemical analysis; type: functional, organism-based
Outline: (§2)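 PC3 xenograft tumors were formalin-fixed and paraffin-embedded, then sectioned. Sections were deparaffinized and rehydrated, and endogenous peroxidase was quenched with 3% H2O2. Antigen retrieval used pH 9 buffer at 80°C overnight, followed by blocking with fat-free milk. Primary antibody (acetyl-histone H3, HDAC1 or HDAC2) was applied at 4°C overnight, then secondary antibody, then Mayer's hematoxylin counterstain. Separate sections received H&E staining.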

Mus musculus [9] = assay: Downregulation of HDAC2 expression in nude mouse xenografted with human PC3 cells at 40 mg/kg, ip administered every other day for 18 days measured twice weekly by hematoxylin/eosin staining based immunohistochemical analysis; type: functional, organism-based; outline: as §2
Mus musculus [10] = assay: Effect on HDAC1 expression in nude mouse xenografted with human PC3 cells at 20 and 40 mg/kg, ip administered every other day for 18 days measured twice weekly by hematoxylin/eosin staining based immunohistochemical analysis; type: functional, organism-based; outline: as §2
Homo sapiens [11] = species: Homo sapiens; details: at 1 µM
Homo sapiens [12] = species: Homo sapiens; details: at 1 µM; remark: listed apart in the source

Chain of Histone deacetylase 4 (P56524 whole entry): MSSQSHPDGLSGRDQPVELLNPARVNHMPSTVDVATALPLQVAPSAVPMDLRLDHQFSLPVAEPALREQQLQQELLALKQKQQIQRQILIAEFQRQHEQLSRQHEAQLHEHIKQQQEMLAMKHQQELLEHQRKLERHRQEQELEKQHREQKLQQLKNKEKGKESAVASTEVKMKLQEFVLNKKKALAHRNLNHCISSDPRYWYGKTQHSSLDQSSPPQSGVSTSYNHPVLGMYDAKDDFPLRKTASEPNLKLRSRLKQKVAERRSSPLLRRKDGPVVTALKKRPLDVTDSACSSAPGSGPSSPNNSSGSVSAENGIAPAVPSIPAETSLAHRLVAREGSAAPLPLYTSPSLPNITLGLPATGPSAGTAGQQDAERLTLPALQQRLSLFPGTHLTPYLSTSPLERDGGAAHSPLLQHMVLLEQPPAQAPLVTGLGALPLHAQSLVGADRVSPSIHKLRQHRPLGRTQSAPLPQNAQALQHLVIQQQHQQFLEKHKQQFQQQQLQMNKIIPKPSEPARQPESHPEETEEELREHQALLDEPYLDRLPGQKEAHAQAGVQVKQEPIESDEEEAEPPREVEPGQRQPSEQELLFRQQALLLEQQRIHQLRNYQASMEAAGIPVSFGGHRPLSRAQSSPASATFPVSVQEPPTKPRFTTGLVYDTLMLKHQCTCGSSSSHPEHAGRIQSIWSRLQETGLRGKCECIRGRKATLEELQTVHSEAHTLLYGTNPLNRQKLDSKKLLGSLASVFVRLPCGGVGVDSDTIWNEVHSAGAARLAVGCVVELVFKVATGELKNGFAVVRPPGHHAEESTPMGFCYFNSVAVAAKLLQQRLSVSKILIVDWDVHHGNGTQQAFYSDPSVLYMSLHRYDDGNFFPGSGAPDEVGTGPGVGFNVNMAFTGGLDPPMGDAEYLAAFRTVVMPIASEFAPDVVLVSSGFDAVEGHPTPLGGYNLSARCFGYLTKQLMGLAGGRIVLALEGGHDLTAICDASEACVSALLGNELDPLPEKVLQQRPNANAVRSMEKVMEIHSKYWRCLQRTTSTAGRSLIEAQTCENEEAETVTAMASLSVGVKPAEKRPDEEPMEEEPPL
Chain of Histone deacetylase 2 (Q92769 whole entry): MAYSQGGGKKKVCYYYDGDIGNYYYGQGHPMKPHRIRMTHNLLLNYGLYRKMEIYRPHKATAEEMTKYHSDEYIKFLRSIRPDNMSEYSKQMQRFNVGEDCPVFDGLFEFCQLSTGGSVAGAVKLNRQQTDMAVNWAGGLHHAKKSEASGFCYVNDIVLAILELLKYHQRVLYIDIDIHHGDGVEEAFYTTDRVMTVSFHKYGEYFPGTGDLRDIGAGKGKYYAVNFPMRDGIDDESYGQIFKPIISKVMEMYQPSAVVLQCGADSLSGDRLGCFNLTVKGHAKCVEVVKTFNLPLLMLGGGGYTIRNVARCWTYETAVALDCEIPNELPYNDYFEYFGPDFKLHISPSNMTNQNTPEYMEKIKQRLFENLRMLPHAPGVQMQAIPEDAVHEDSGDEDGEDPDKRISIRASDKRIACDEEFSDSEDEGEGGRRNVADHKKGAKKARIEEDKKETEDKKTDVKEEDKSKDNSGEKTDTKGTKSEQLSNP
Chain of Histone deacetylase 1 (Q13547 whole entry): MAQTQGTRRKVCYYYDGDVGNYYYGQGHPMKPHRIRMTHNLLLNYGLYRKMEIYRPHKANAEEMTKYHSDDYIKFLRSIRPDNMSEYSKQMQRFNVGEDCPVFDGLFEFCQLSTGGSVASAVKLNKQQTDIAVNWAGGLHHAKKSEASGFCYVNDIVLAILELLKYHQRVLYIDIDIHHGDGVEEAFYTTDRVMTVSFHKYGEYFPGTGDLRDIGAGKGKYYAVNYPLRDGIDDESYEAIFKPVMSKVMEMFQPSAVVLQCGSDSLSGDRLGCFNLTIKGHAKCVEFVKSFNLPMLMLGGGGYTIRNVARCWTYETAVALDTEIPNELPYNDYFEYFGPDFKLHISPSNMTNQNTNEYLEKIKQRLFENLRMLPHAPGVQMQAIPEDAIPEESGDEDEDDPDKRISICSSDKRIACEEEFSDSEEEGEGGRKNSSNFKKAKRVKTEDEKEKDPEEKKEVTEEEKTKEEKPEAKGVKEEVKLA

pIC50 [1]	GI50 (PC-3 [2]) [nM]	GI50 (A549) [nM]	GI50 (MDA-MB-231) [nM]	GI50 (ASPC1) [nM]	SMILES	further results
7.52	310	870	2060	3850	O=C(/C=C/c1cccc(S(=O)(=O)NCCc2cccc3[nH]ccc23)c1)NO	
6.88					O=C(CCCCCCC(=O)Nc1ccccc1)NO [VORINOSTAT]	
7.09	310	230	280	650	O=C(/C=C/c1cccc(S(=O)(=O)Nc2ccccc2)c1)NO [BELINOSTAT]	pIC50 (Histone deacetylase 4): < 6.00
< 6.00	3490	> 10000	> 10000	> 10000	O=C(/C=C/c1ccc(S(=O)(=O)Nc2cccc3[nH]ccc23)cc1)NO	
7.84	150	250	80	160	Cn1ccc2c(CCNS(=O)(=O)c3ccc(/C=C/C(=O)NO)cc3)cccc21	pIC50 (Histone deacetylase 2): 9.28; pIC50 (Histone deacetylase 1): 8.87; pIC50 (Histone deacetylase 4): < 7.00; pIC50 [3]: 8.17; pIC50 (Histone deacetylase 8): < 7.00
7.22	2880	4350	5850	12500	COc1ccc(S(=O)(=O)n2ccc3c(CCNS(=O)(=O)c4ccc(/C=C/C(=O)NO)cc4)cccc32)cc1	
8.14	860	1650	3550	4560	O=C(/C=C/c1ccc(S(=O)(=O)NCc2cccc3[nH]ccc23)cc1)NO	
7.12	310	600	9910	3970	O=C(/C=C/c1ccc(S(=O)(=O)NCCc2ccc3[nH]ccc3c2)cc1)NO	
8.07	140	250	320	240	O=C(/C=C/c1ccc(S(=O)(=O)NCCc2cccc3[nH]ccc23)cc1)NO	pIC50 (Histone deacetylase 2): 9.05; pIC50 (Histone deacetylase 1): 8.89; pIC50 (Histone deacetylase 4): < 7.00; pIC50 [3]: 8.08; pIC50 (Histone deacetylase 8): < 7.00; Activity (PC-3 [4]): Dose-dependent effect; inhibition in vivo at 20 mg/kg (PC-3 [5]): 51.6%; inhibition in vivo at 40 mg/kg (PC-3 [6]): 62.2%; Activity (Mus musculus [7]): Non-Toxic; Activity (Mus musculus [8]): Dose-dependent effect; Activity (Mus musculus [9]): Active; Activity (Mus musculus [10]): inactive; inhibition (Homo sapiens [11]): Active; inhibition (Homo sapiens [12]): Active
7.28	330	820	2470	2780	O=C(/C=C/c1cccc(S(=O)(=O)NCCc2ccc3[nH]ccc3c2)c1)NO	

SMILES	pIC50 [1]	GI50 (PC-3 [2]) [nM]	GI50 (A549) [nM]	GI50 (MDA-MB-231) [nM]	GI50 (ASPC1) [nM]	further results
Nc1ccccc1NC(=O)c1ccc(CNC(=O)OCc2cccnc2)cc1 [ENTINOSTAT]	< 6.00	430	5760	1410	6900	
